Key:
Glutamate NMDA receptor [1] = assay: Inhibition of strychnine-insensitive [3H]glycine binding to the N-methyl-D-aspartate glutamate receptor of synaptic plasma membranes(SPM) prepared from rat forebrain; type: cell-free
How it was run: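 Rat forebrain synaptic plasma membranes (male Sprague-Dawley, 30–45 days old), Triton X-100-washed; 0.2–0.4 mg incubated with 10 nM [3H]glycine and a range of compound concentrations in triplicate, in 50 mM Tris/acetate pH 7.4, for 10 min at 2 °C. Bound ligand separated by centrifugation (12000g, 15 min, 4 °C) or GF/B filtration, then scintillation counted. Nonspecific binding set with 100 μM glycine. Ki derived by logit-log analysis.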

Glutamate NMDA receptor [2] = assay: Inhibition of strychnine-insensitive [3H]MK-801 binding to the N-methyl-D-aspartate glutamate receptor of synaptic plasma membranes(SPM) prepared from rat forebrain; type: cell-free
How it was run: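 Membranes treated with 0.04% v/v Triton X-100 and washed extensively in 50 mM Tris acetate pH 7.4. SPM (0.2–0.4 mg) incubated with 5 nM [3H]MK-801, 10 nM L-glutamate and test compound in the same buffer for 30 min at 25 °C. Samples filtered on 0.05% polyethylenimine-treated GF/B filters and washed four times with cold buffer. Filters scintillation counted; nonspecific binding set with 60 μM MK-801.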

| Structure (SMILES) | Ki (Glutamate NMDA receptor [1]) [µM] | IC50 (Glutamate NMDA receptor [2]) [µM] |
| --- | --- | --- |
| O=C(O)CCc1c(C(=O)O)[nH]c2ccccc12 | > 100 |  |
| O=C(O)c1cc2cc(Br)ccc2[nH]1 | > 100 |  |
| O=C(O)c1[nH]c2cc(Cl)ccc2c1O | > 100 |  |
| O=C(O)c1cc2cc(F)ccc2[nH]1 [5-FLUOROINDOLE-2-CARBOXYLIC ACID] | 91 |  |
| O=C1Cc2c([nH]c3cc(Cl)ccc23)C(=O)O1 | 75.1 |  |
| CCC(C(=O)O)c1c(C(=O)O)[nH]c2ccccc12 (stereo not given) | > 100 |  |
| Cc1cc2c(CC(=O)O)c(C(=O)O)[nH]c2cc1Cl | > 30 |  |
| NC(=O)Cc1c(C(=O)O)[nH]c2cc(Cl)ccc12 | 1.18 |  |
| CC(=O)Cc1c(C(=O)O)[nH]c2ccccc12 | 29.6 |  |
| O=C(Cc1c(C(=O)O)[nH]c2cc(Cl)ccc12)NCCc1ccccc1 | 0.63 |  |
| CCOCCc1c(C(=O)O)[nH]c2cc(Cl)ccc12 | 8.25 |  |
| O=C(O)Cc1c(C(=O)O)[nH]c2c(Cl)cccc12 | > 30 |  |
| O=C(O)c1cc2c(C(=O)O)cccc2[nH]1 | > 100 |  |
| O=C(O)c1[nH]c2ccccc2c1CCO | > 30 |  |
| O=C(O)c1cc2c(OCc3ccccc3)cccc2[nH]1 | > 30 |  |
| O=C(O)Cc1c(C(=O)O)[nH]c2ccc(Cl)cc12 | 10.9 |  |
| CCOC(=O)Cc1c(C(=O)OCCCN(C)C)[nH]c2cc(Cl)ccc12 | > 100 |  |
| O=C(O)c1cc2ccccc2[nH]1 [INDOLE-2-CARBOXYLIC ACID] | > 100 |  |
| CCCNC(=O)Cc1c(C(=O)O)[nH]c2cc(Cl)ccc12 | 0.47 |  |
| COc1ccc2[nH]c(C(=O)O)cc2c1 | > 100 |  |
| O=C(O)c1[nH]c2ccccc2c1CO | > 100 |  |
| O=C(O)C1Cc2ccccc2N1 (stereo not given) | > 30 |  |

| Structure (SMILES) | Ki (Glutamate NMDA receptor [1]) [µM] | IC50 (Glutamate NMDA receptor [2]) [µM] |
| --- | --- | --- |
| O=C(O)CC1c2ccccc2OC1C(=O)O (stereo not given) | > 30 |  |
| CCCOC(=O)Cc1c(C(=O)O)[nH]c2cc(Cl)ccc12 | 6.8 |  |
| CCOC(=O)Cc1c(CO)[nH]c2cc(Cl)ccc12 | > 30 |  |
| O=C(O)c1cc2cc(Cl)ccc2[nH]1 [5-CHLOROINDOLE-2-CARBOXYLIC ACID] | > 100 |  |
| CN(C)C(=O)Cc1c(C(=O)O)[nH]c2cc(Cl)ccc12 | > 30 |  |
| O=C(Cc1c(C(=O)O)[nH]c2cc(Cl)ccc12)NCCO | 10.3 |  |
| O=C(O)Cc1c(C(=O)O)[nH]c2ccc(Br)cc12 | 29.2 |  |
| O=C(O)Cc1c(C(=O)O)[nH]c2cc(Cl)ccc12 | 1.61 | 6.8 |
| CC(C)OC(=O)Cc1c(C(=O)O)[nH]c2cc(Cl)ccc12 | 3.85 |  |
| CCOC(=O)Cc1c(C=O)[nH]c2cc(Cl)ccc12 | > 30 |  |
| Cc1ccc2[nH]c(C(=O)O)cc2c1 | > 100 |  |
| CN(C)CCCNC(=O)Cc1c(C(=O)O)[nH]c2cc(Cl)ccc12 | > 30 |  |
| O=C(O)CCCCc1c(C(=O)O)[nH]c2ccccc12 | > 100 |  |
| O=C(O)CCCc1c(C(=O)O)[nH]c2ccccc12 | > 100 |  |
| CCOC(=O)Cc1c(C(=O)O)[nH]c2cc(Cl)ccc12 | 0.68 |  |
| O=C(O)c1cc2c(O)cccc2[nH]1 | > 30 |  |
| Cn1c(C(=O)O)c(CC(=O)O)c2ccccc21 | > 100 |  |
| O=C(O)Cc1c(C(=O)O)oc2ccccc12 | > 100 |  |
| O=C(O)Cc1c(C(=O)O)[nH]c2ccc(F)cc12 | 14.1 |  |
| O=C(O)Cc1cc2ccccc2nc1C(=O)O | > 100 |  |
| CN(C)CCNC(=O)Cc1c(C(=O)NCCN(C)C)[nH]c2cc(Cl)ccc12 | > 30 |  |
| O=C(O)Cc1c(CO)[nH]c2cc(Cl)ccc12 | > 30 |  |

Reference: ChEMBL document CHEMBL1125656, “Novel indole-2-carboxylates as ligands for the strychnine-insensitive N-methyl-D-aspartate-linked glycine receptor” (J Med Chem, 1991)
